# Results from different studies.
# Each line is one published result; the experiments were not run side by side.
Compound,species,sample,route,dose,time,notes,concentration
COc1nc(-c2cc(C)c(N[C@@H](C)c3cc(F)cc(F)c3)nn2)ccc1-n1cnc(C)c1,male Sprague-Dawley rat,CSF,oral,25 mg/kg,4 h,"multiple doses, once daily",76.6 ng/mL
COc1ccc2c(=O)n(C)c(-c3ccccc3)nc2c1,male Sprague-Dawley rat,lung,oral,30 mg/kg,30 min,single dose,27.5 ng/g
Cc1ccc(-c2cc(C(F)(F)F)nn2-c2ccc(S(N)(=O)=O)cc2)cc1,male Sprague-Dawley rat,plasma,oral,20 mg/kg,4 h,,1500 nM
Cc1noc(C)c1Cn1cc(N2C(=O)CN(Cc3cccc(O)c3)C2=O)cn1,male Sprague-Dawley rat,plasma,oral,30 mg/kg,2 h,,16.5 ng/mL
CCc1cc(-c2noc(-c3cc(OC)nc(C4CCCC4)c3)n2)cc(C)c1OC[C@@H](O)CO,Wistar rat,plasma,oral,0.1 mg/kg,3 h,single dose,6.2 ng/mL
CCOC(=O)[C@@]12C[C@@H]1[C@@H](n1ccc3c(NC)nc(C#Cc4ccc(Cl)s4)nc31)[C@H](O)[C@@H]2O,male Sprague-Dawley rat,plasma,oral,10 mg/kg,4 h,,23.5 ng/mL
Cc1noc(C)c1Cn1cc(N2C(=O)N(Cc3cccc(O)c3)C(C)(C)C2=O)cn1,male Sprague-Dawley rat,plasma,oral,100 mg/kg,30 min,single dose,2.6 ng/mL
COc1cccc(-c2n[nH]c(SCc3ccccn3)n2)c1OC,female Sprague-Dawley rat,plasma,intravenous,1 mg/kg,4.98 min,single dose,4780 ng/mL
